Experimental data reported in ChEMBL document CHEMBL2384906, “Biological activity, design, synthesis and structure activity relationship of some novel derivatives of curcumin containing sulfonamides” (Eur J Med Chem, 2013).
In brackets after ≈: the same amount, converted by molar mass. Activity calls are given as the source filed them. No cut-off for these calls is given here.

Tests used:
Mus musculus = experiment: Antiinflammatory activity in mouse assessed as inhibition of carrageenan-induced increase in paw volume at 200 mg/kg administered 1 hr prior to carrageenan challenge measured after 3 hrs relative to control; assay type: functional
In short: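 Mice were fasted 2 h and placed in groups of five. Controls received saline i.p. Phenylbutazone was given at 100 mg/kg i.p., curcumin at 200 mg/kg i.p., and derivatives at 200 mg/kg. After 1 h, 0.1 mL of 1% carrageenan in saline was injected subplantar into the right hind paw. Paw volume was followed by plethysmometer for 3 h, and % inhibition was calculated as (Vc − Vt)/Vc × 100.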

Staphylococcus aureus [1] = experiment: Antimicrobial activity against Staphylococcus aureus ATCC 11632 assessed as diameter of inhibition zone at 80 uM after 24 hrs by Kirby -Baur disc diffusion method; assay type: functional; settings: ATCC 11632, 24 h, read-out: DIZ
In short: (§1)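 Kirby-Bauer disc diffusion was used. Acetone stocks (160 µM) were serially doubled down to 80, 40 and 20 µM. 4 µL of each went onto 5 mm sterile paper discs, which were dried 30 min at 50 °C. Inoculum was 1.5 × 10⁸ CFU/mL diluted to 3 × 10² CFU/mL, and 50 µL was spread on Mueller-Hinton agar. After 24 h at 37 °C the inhibition-zone diameter was measured. Ciprofloxacin served as positive control.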

Curvularia lunata [2] = experiment: Antifungal activity against Curvularia lunata MTCC 581 assessed as zone of inhibition at 80 uM after 48 hrs by disc diffusion method; assay type: functional; settings: MTCC 581, 48 h, read-out: IZ
In short: (§2)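 Spores from 4-day potato dextrose agar cultures, suspended in sterile water at 1.5 × 10⁵ CFU/mL. 0.2 mL was spread on potato dextrose agar. 5 mm filter-paper discs soaked with test compound were laid on the lawn. Incubation was 48 h at 28 °C, then the inhibition zone was measured in mm. Fluconazole was the positive control and acetone the negative control.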

Aspergillus niger [3] = experiment: Antifungal activity against Aspergillus niger MTCC 1108 assessed as zone of inhibition at 80 uM after 48 hrs by disc diffusion method; assay type: functional; settings: MTCC 1108, 48 h, read-out: IZ; in short: as §2
Escherichia coli [4] = experiment: Antimicrobial activity against Escherichia coli ATCC 35218 assessed as diameter of inhibition zone at 80 uM after 24 hrs by Kirby -Baur disc diffusion method; assay type: functional; settings: ATCC 35218, 24 h, read-out: DIZ; in short: as §1
HepG2 = experiment: Cytotoxicity against human HepG2 cells after 24 hrs by MTT assay; assay type: functional, cell-based
In short: (§3)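 The MTT assay seeded 5 × 10⁴ cells per well and grew them 24 h in RPMI 1640 with compound at 2.5–200 µM. Medium without cells was the blank and adriamycin the positive control. MTT was added for 4 h at 37 °C, formazan was solubilised, and absorbance was read at 570 nm. IC50 is the concentration that cuts viability 50% against untreated cells.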

Salmonella typhi [5] = experiment: Antimicrobial activity against Salmonella typhi ATCC 23564 assessed as diameter of inhibition zone at 40 uM after 24 hrs by Kirby -Baur disc diffusion method; assay type: functional, Salmonella enterica subsp. enterica serovar Typhi; settings: Salmonella enterica, ATCC 23564, 24 h; read-out: DIZ
Trichoderma viride [6] = experiment: Antifungal activity against Trichoderma viride MTCC 1107 assessed as zone of inhibition at 40 uM after 48 hrs by disc diffusion method; assay type: functional; settings: MTCC 1107, 48 h, read-out: IZ; in short: as §2
Salmonella typhi [7] = experiment: Antimicrobial activity against Salmonella typhi ATCC 23564 assessed as diameter of inhibition zone at 80 uM after 24 hrs by Kirby -Baur disc diffusion method; assay type: functional, Salmonella enterica subsp. enterica serovar Typhi; settings: Salmonella enterica, ATCC 23564, 24 h; read-out: DIZ
Bacillus cereus [8] = experiment: Antimicrobial activity against Bacillus cereus MTCC 7350 assessed as diameter of inhibition zone at 20 uM after 24 hrs by Kirby -Baur disc diffusion method; assay type: functional; settings: MTCC 7350, 24 h, read-out: DIZ; in short: as §1
HeLa = experiment: Cytotoxicity against human HeLa cells after 24 hrs by MTT assay; assay type: functional, cell-based; in short: as §3
Aspergillus niger [9] = experiment: Antifungal activity against Aspergillus niger MTCC 1108 assessed as zone of inhibition at 40 uM after 48 hrs by disc diffusion method; assay type: functional; settings: MTCC 1108, 48 h, read-out: IZ; in short: as §2
Trichoderma viride [10] = experiment: Antifungal activity against Trichoderma viride MTCC 1107 after 48 hrs; assay type: functional; settings: MTCC 1107, 48 h
QG-56 = experiment: Cytotoxicity against human QG56 cells after 24 hrs by MTT assay; assay type: functional, cell-based; in short: as §3
Curvularia lunata [11] = experiment: Antifungal activity against Curvularia lunata MTCC 581 assessed as zone of inhibition at 40 uM after 48 hrs by disc diffusion method; assay type: functional; settings: MTCC 581, 48 h, read-out: IZ; in short: as §2
Aspergillus niger [12] = experiment: Antifungal activity against Aspergillus niger MTCC 1108 assessed as zone of inhibition at 20 uM after 48 hrs by disc diffusion method; assay type: functional; in short: as §2
Pseudomonas aeruginosa [13] = experiment: Antimicrobial activity against Pseudomonas aeruginosa ATCC 15499 after 24 hrs by broth micro serial dilution method; assay type: functional; settings: ATCC 15499, 24 h
In short: (§4)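 This was broth microdilution in autoclaved Mueller-Hinton broth. 150 µL of compound per well was serially diluted […], and 50 µL of test organism was added. Plates were incubated 24 h at 37 °C and optical density was read.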

Staphylococcus aureus [14] = experiment: Antimicrobial activity against Staphylococcus aureus ATCC 11632 after 24 hrs by broth micro serial dilution method; assay type: functional; settings: ATCC 11632, 24 h; in short: as §4
Pseudomonas aeruginosa [15] = experiment: Antimicrobial activity against Pseudomonas aeruginosa ATCC 15499 assessed as diameter of inhibition zone at 40 uM after 24 hrs by Kirby -Baur disc diffusion method; assay type: functional; settings: ATCC 15499, 24 h, read-out: DIZ; in short: as §1
Escherichia coli [16] = experiment: Antimicrobial activity against Escherichia coli ATCC 35218 assessed as diameter of inhibition zone at 40 uM after 24 hrs by Kirby -Baur disc diffusion method; assay type: functional; settings: ATCC 35218, 24 h, read-out: DIZ; in short: as §1
Curvularia lunata [17] = experiment: Antifungal activity against Curvularia lunata MTCC 581 assessed as zone of inhibition at 20 uM after 48 hrs by disc diffusion method; assay type: functional; settings: MTCC 581, 48 h, read-out: IZ; in short: as §2
Pseudomonas aeruginosa [18] = experiment: Antimicrobial activity against Pseudomonas aeruginosa ATCC 15499 assessed as diameter of inhibition zone at 20 uM after 24 hrs by Kirby -Baur disc diffusion method; assay type: functional; settings: ATCC 15499, 24 h, read-out: DIZ; in short: as §1
Bacillus cereus [19] = experiment: Antimicrobial activity against Bacillus cereus MTCC 7350 after 24 hrs by broth micro serial dilution method; assay type: functional; settings: MTCC 7350, 24 h; in short: as §4
Curvularia lunata [20] = experiment: Antifungal activity against Curvularia lunata MTCC 581 after 48 hrs; assay type: functional; settings: MTCC 581, 48 h
Bacillus cereus [21] = experiment: Antimicrobial activity against Bacillus cereus MTCC 7350 assessed as diameter of inhibition zone at 80 uM after 24 hrs by Kirby -Baur disc diffusion method; assay type: functional; settings: MTCC 7350, 24 h, read-out: DIZ; in short: as §1
Aspergillus flavus [22] = experiment: Antifungal activity against Aspergillus flavus MTCC 1021 assessed as zone of inhibition at 20 uM after 48 hrs by disc diffusion method; assay type: functional; in short: as §2
Escherichia coli [23] = experiment: Antimicrobial activity against Escherichia coli ATCC 35218 assessed as diameter of inhibition zone at 20 uM after 24 hrs by Kirby -Baur disc diffusion method; assay type: functional; settings: ATCC 35218, 24 h, read-out: DIZ; in short: as §1
Salmonella typhi [24] = experiment: Antimicrobial activity against Salmonella typhi ATCC 23564 assessed as diameter of inhibition zone at 20 uM after 24 hrs by Kirby -Baur disc diffusion method; assay type: functional, Salmonella enterica subsp. enterica serovar Typhi; settings: Salmonella enterica, ATCC 23564, 24 h; read-out: DIZ
Trichoderma viride [25] = experiment: Antifungal activity against Trichoderma viride MTCC 1107 assessed as zone of inhibition at 20 uM after 48 hrs by disc diffusion method; assay type: functional; settings: MTCC 1107, 48 h, read-out: IZ; in short: as §2
Staphylococcus aureus [26] = experiment: Antimicrobial activity against Staphylococcus aureus ATCC 11632 assessed as diameter of inhibition zone at 40 uM after 24 hrs by Kirby -Baur disc diffusion method; assay type: functional; settings: ATCC 11632, 24 h, read-out: DIZ; in short: as §1
Staphylococcus aureus [27] = experiment: Antimicrobial activity against Staphylococcus aureus ATCC 11632 assessed as diameter of inhibition zone at 20 uM after 24 hrs by Kirby -Baur disc diffusion method; assay type: functional; settings: ATCC 11632, 24 h, read-out: DIZ; in short: as §1
Aspergillus flavus [28] = experiment: Antifungal activity against Aspergillus flavus MTCC 1021 assessed as zone of inhibition at 40 uM after 48 hrs by disc diffusion method; assay type: functional; settings: MTCC 1021, 48 h, read-out: IZ; in short: as §2
Escherichia coli [29] = experiment: Antimicrobial activity against Escherichia coli ATCC 35218 after 24 hrs by broth micro serial dilution method; assay type: functional; settings: ATCC 35218, 24 h; in short: as §4
Aspergillus flavus [30] = experiment: Antifungal activity against Aspergillus flavus MTCC 1021 after 48 hrs; assay type: functional; settings: MTCC 1021, 48 h
Aspergillus flavus [31] = experiment: Antifungal activity against Aspergillus flavus MTCC 1021 assessed as zone of inhibition at 80 uM after 48 hrs by disc diffusion method; assay type: functional; settings: MTCC 1021, 48 h, read-out: IZ; in short: as §2
HCT-116 = experiment: Cytotoxicity against human HCT116 cells after 24 hrs by MTT assay; assay type: functional, cell-based; in short: as §3
Aspergillus niger [32] = experiment: Antifungal activity against Aspergillus niger MTCC 1108 after 48 hrs; assay type: functional; settings: MTCC 1108, 48 h
Pseudomonas aeruginosa [33] = experiment: Antimicrobial activity against Pseudomonas aeruginosa ATCC 15499 assessed as diameter of inhibition zone at 80 uM after 24 hrs by Kirby -Baur disc diffusion method; assay type: functional; settings: ATCC 15499, 24 h, read-out: DIZ; in short: as §1
Bacillus cereus [34] = experiment: Antimicrobial activity against Bacillus cereus MTCC 7350 assessed as diameter of inhibition zone at 40 uM after 24 hrs by Kirby -Baur disc diffusion method; assay type: functional; settings: MTCC 7350, 24 h, read-out: DIZ; in short: as §1
Salmonella typhi [35] = experiment: Antimicrobial activity against Salmonella typhi ATCC 23564 after 24 hrs by broth micro serial dilution method; assay type: functional, Salmonella enterica subsp. enterica serovar Typhi; settings: Salmonella enterica, ATCC 23564, 24 h
Trichoderma viride [36] = experiment: Antifungal activity against Trichoderma viride MTCC 1107 assessed as zone of inhibition at 80 uM after 48 hrs by disc diffusion method; assay type: functional; settings: MTCC 1107, 48 h, read-out: IZ; in short: as §2

## COc1cc(/C=C/C(O)=C/C(/C=C/c2ccc(O)c(OC)c2)=N/c2ccc(S(=O)(=O)Nc3cc(C)on3)cc2)ccc1O
Mus musculus
  inhibition in vivo at 200 mg/kg: 33.8%
Staphylococcus aureus [1]
  zone of inhibition at 80 µM: 24 mm
Curvularia lunata [2]
  zone of inhibition at 80 µM: 11 mm
Aspergillus niger [3]
  zone of inhibition at 80 µM: 12 mm
Escherichia coli [4]
  zone of inhibition at 80 µM: 27 mm
HepG2
  IC50: 25 µM
Salmonella typhi [5]
  zone of inhibition at 40 µM: 17 mm
Trichoderma viride [6]
  zone of inhibition at 40 µM: 11 mm
Salmonella typhi [7]
  zone of inhibition at 80 µM: 20 mm
Bacillus cereus [8]
  zone of inhibition at 20 µM: 13 mm
HeLa
  IC50: 50 µM
Aspergillus niger [9]
  zone of inhibition at 40 µM: 9 mm
Trichoderma viride [10]
  MIC: 80 µM (≈ 48.3 µg/mL)
QG-56
  IC50: 50 µM
Curvularia lunata [11]
  zone of inhibition at 40 µM: 10 mm
Aspergillus niger [12]
  inhibition zone (IZ): inactive
Pseudomonas aeruginosa [13]
  MIC: 20 µM (≈ 12.1 µg/mL)
Staphylococcus aureus [14]
  MIC: 20 µM (≈ 12.1 µg/mL)
Pseudomonas aeruginosa [15]
  zone of inhibition at 40 µM: 23 mm
Escherichia coli [16]
  zone of inhibition at 40 µM: 21 mm
Curvularia lunata [17]
  zone of inhibition at 20 µM: 9 mm
Pseudomonas aeruginosa [18]
  zone of inhibition at 20 µM: 17 mm
Bacillus cereus [19]
  MIC: 20 µM (≈ 12.1 µg/mL)
Curvularia lunata [20]
  MIC: 80 µM (≈ 48.3 µg/mL)
Bacillus cereus [21]
  zone of inhibition at 80 µM: 21 mm
Aspergillus flavus [22]
  inhibition zone (IZ): inactive
Escherichia coli [23]
  zone of inhibition at 20 µM: 19 mm
Salmonella typhi [24]
  zone of inhibition at 20 µM: 12 mm
Trichoderma viride [25]
  zone of inhibition at 20 µM: 9 mm
Staphylococcus aureus [26]
  zone of inhibition at 40 µM: 21 mm
Staphylococcus aureus [27]
  zone of inhibition at 20 µM: 17 mm
Aspergillus flavus [28]
  zone of inhibition at 40 µM: 9 mm
Escherichia coli [29]
  MIC: 20 µM (≈ 12.1 µg/mL)
Aspergillus flavus [30]
  MIC: > 80 µM
Aspergillus flavus [31]
  zone of inhibition at 80 µM: 11 mm
HCT-116
  IC50: 25 µM
Aspergillus niger [32]
  MIC: 40 µM (≈ 24.1 µg/mL)
Pseudomonas aeruginosa [33]
  zone of inhibition at 80 µM: 25 mm
Bacillus cereus [34]
  zone of inhibition at 40 µM: 18 mm
Salmonella typhi [35]
  MIC: 20 µM (≈ 12.1 µg/mL)
Trichoderma viride [36]
  zone of inhibition at 80 µM: 13 mm
